The record followed here is ChEMBL document CHEMBL1667806, “Synthesis and evaluation of anti-tubercular activity of new dithiocarbamate sugar derivatives” (2011).

In brackets after ≈: the same amount, converted by molar mass. Bounds are passed on as bounds.

Test [1] relates to Mycobacterium tuberculosis. Kind of test: Antimycobacterial activity against Mycobacterium tuberculosis H37Rv. In kind it is functional.
Test [2] can be described thus: microbe, parasite or virus in culture. Format: functional, Mycobacterium bovis BCG str. Tokyo 172. To be noted: Mycobacterium tuberculosis variant bovis BCG.
Test [3] in a line: microbe, parasite or virus in culture. In kind it is functional, Mycobacterium avium subsp. hominissuis. To be noted: Mycobacterium avium, 104.
In another test the test system is Mycobacterium avium. Kind of test: microbe, parasite or virus in culture. To be noted: ATCC 2529. Format: functional, Mycobacterium avium subsp. avium ATCC 25291.
Test [4] has as its system Staphylococcus aureus. Kind of test: Antimicrobial activity against Staphylococcus aureus. In kind it is functional.
In test [5] the test system is Staphylococcus aureus. In words: microbe, parasite or virus in culture. Format: functional. To be noted: 873.
The test system of test [6] is Escherichia coli. Kind of test: Antimicrobial activity against Escherichia coli DH5alpha. Format: functional. As to conditions: DH5[alpha].
Test [7] relates to Staphylococcus aureus. Kind of test: Antimicrobial activity against drug-sensitive Staphylococcus aureus 209PJC-1. In kind it is functional.
The subject of test [8] is Staphylococcus aureus. Kind of test: Antimicrobial activity against drug-sensitive Staphylococcus aureus RN4220. Format: functional.
Test [9] has as its system Staphylococcus aureus. Kind of test: Antimicrobial activity against methicillin-resistant Staphylococcus aureus MF490. Format: functional.
For test [10], the system named is Enterococcus faecalis. In words: Antimicrobial activity against AGs-resistant Enterococcus faecalis ATCC 19433. Format: functional.
The subject of test [11] is Enterococcus faecalis. Kind of test: Antimicrobial activity against AGs-resistant Enterococcus faecalis ATCC 19434. In kind it is functional.
Test [12] has as its system Escherichia coli. In words: Antimicrobial activity against drug-sensitive Escherichia coli JM109. In kind it is functional.
The next test has as its system Klebsiella pneumoniae. Kind of test: Antibacterial activity against […] Klebsiella pneumoniae ATCC BAA-1705. Format: functional.
In a further test the test system is Pseudomonas aeruginosa. Kind of test: Antibacterial activity against drug-sensitive Pseudomonas aeruginosa PAO1. Format: functional.
Test [13] deals with Mycobacterium tuberculosis. Kind of test: Antimycobacterial activity against drug-sensitive Mycobacterium tuberculosis isolate 1. In kind it is functional.
Test [14] deals with Mycobacterium tuberculosis. Kind of test: Antimycobacterial activity against drug-sensitive Mycobacterium tuberculosis isolate 2. Format: functional. The method, boiled down:
(§1)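 MIC by broth dilution in Middlebrook 7H9 broth supplemented with albumin, dextrose and catalase.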

Test [15] has as its system Mycobacterium tuberculosis. Kind of test: Antimycobacterial activity against drug-sensitive Mycobacterium tuberculosis isolate 3. Format: functional. In a few lines: as §1
Test [16] concerns Mycobacterium tuberculosis. Kind of test: Antimycobacterial activity against drug-sensitive Mycobacterium tuberculosis isolate 4. In kind it is functional. The method, boiled down:
as §1

The test system of test [17] is Mycobacterium tuberculosis. Kind of test: Antimycobacterial activity against drug-sensitive Mycobacterium tuberculosis isolate 5. In kind it is functional. In a few lines:
as §1

Test [18] relates to Mycobacterium tuberculosis. Kind of test: Antimycobacterial activity against drug-sensitive Mycobacterium tuberculosis isolate 6. In kind it is functional. The method, boiled down: as §1
For test [19], the system named is Mycobacterium tuberculosis. In words: Antimycobacterial activity against drug-sensitive Mycobacterium tuberculosis isolate 7. In kind it is functional. In a few lines: as §1
For test [20], the system named is Mycobacterium tuberculosis. In words: Antimycobacterial activity against drug-sensitive Mycobacterium tuberculosis isolate 8. Format: functional. The method, boiled down:
as §1

Test [21] deals with Mycobacterium tuberculosis. Kind of test: Antimycobacterial activity against drug-sensitive Mycobacterium tuberculosis isolate 9. In kind it is functional. The method, boiled down: as §1
The test system of test [22] is Mycobacterium tuberculosis. Kind of test: Antimycobacterial activity against drug-sensitive Mycobacterium tuberculosis isolate 10. Format: functional. In a few lines: as §1
For test [23], the system named is Mycobacterium tuberculosis. In words: Antimycobacterial activity against drug-sensitive Mycobacterium tuberculosis isolate 11. Format: functional. The method, boiled down: as §1
Test [24] has as its system Mycobacterium tuberculosis. In words: Antimycobacterial activity against drug-sensitive Mycobacterium tuberculosis isolate 12. Format: functional. In a few lines:
as §1

Test [25] deals with Mycobacterium tuberculosis. Kind of test: Antimycobacterial activity against drug-sensitive Mycobacterium tuberculosis isolate 13. Format: functional. The method, boiled down:
as §1

Test [26] deals with Mycobacterium tuberculosis. In words: Antimycobacterial activity against drug-sensitive Mycobacterium tuberculosis isolate 14. In kind it is functional. In a few lines: as §1
Test [27] deals with Mycobacterium tuberculosis. In words: Antimycobacterial activity against drug-sensitive Mycobacterium tuberculosis isolate 15. Format: functional. The method, boiled down: as §1
In test [28] the test system is Mycobacterium tuberculosis. Kind of test: Antimycobacterial activity against drug-sensitive Mycobacterium tuberculosis isolate 16. In kind it is functional. The method, boiled down:
as §1

The test system of test [29] is Mycobacterium tuberculosis. Kind of test: Antimycobacterial activity against drug-sensitive Mycobacterium tuberculosis isolate 17. In kind it is functional. The method, boiled down: as §1
In test [30] the test system is Mycobacterium tuberculosis. Kind of test: Antimycobacterial activity against drug-sensitive Mycobacterium tuberculosis isolate 18. Format: functional. The method, boiled down: as §1
Test [31] deals with Mycobacterium tuberculosis. In words: Antimycobacterial activity against drug-sensitive Mycobacterium tuberculosis isolate 19. Format: functional. In a few lines:
as §1

Test [32] has as its system Mycobacterium tuberculosis. Kind of test: Antimycobacterial activity against drug-sensitive Mycobacterium tuberculosis isolate 20. In kind it is functional. The method, boiled down:
as §1

Test [33] relates to Mycolicibacterium smegmatis. Kind of test: microbe, parasite or virus in culture. In kind it is functional. To be noted: JATA 64.01.

Consider `CC[C@@H](CO)NCCN[C@@H](CC)CO` [ETHAMBUTOL], for which the MIC is 2.5 µg/mL (≈ 12.2 µM) in test [1]; 1.5 µg/mL (≈ 7.34 µM) in [2]; 1.6 µg/mL (≈ 7.83 µM) in test [3]; 1.6 µg/mL (≈ 7.83 µM) against Mycobacterium avium; over 100 µg/mL in the test with Staphylococcus aureus [4]; over 100 µg/mL against Staphylococcus aureus [5]. The MIC against Escherichia coli [6] is over 100 µg/mL.
Turning to `NNC(=O)c1ccncc1` [ISONIAZID], the MIC in test [1] was 0.04 µg/mL (≈ 0.292 µM); in test [2], 0.04 µg/mL (≈ 0.292 µM); in [3], 1.56 µg/mL (≈ 11.4 µM); against Mycobacterium avium, 3.13 µg/mL (≈ 22.8 µM); against Staphylococcus aureus [4] it was over 100 µg/mL; in the test on Staphylococcus aureus [5], over 100 µg/mL. Further, the MIC against Escherichia coli [6] was over 100 µg/mL.
The molecule `CN(C)C(=S)S[C@@H]1O[C@H](CO)[C@@H](O)[C@H](O)[C@H]1NC(=O)c1ccccc1` displayed an MIC in test [1] of 100 µg/mL (≈ 259 µM).
Turning to `CO[C@H]1/C=C/O[C@@]2(C)Oc3c(C)c(O)c4c(O)c(c(/C=N/N5CCN(C)CC5)c(O)c4c3C2=O)NC(=O)/C(C)=C\C=C\[C@H](C)[C@H](O)[C@@H](C)[C@@H](O)[C@@H](C)[C@H](OC(C)=O)[C@@H]1C` [RIFAMPIN], the MIC in [1] is 0.004 µg/mL (≈ 0.00486 µM); in test [2] it was 0.004 µg/mL (≈ 0.00486 µM); in [3], 0.25 µg/mL (≈ 0.304 µM); with Mycobacterium avium, under 0.05 µg/mL; against Staphylococcus aureus [4], 0.002 µg/mL (≈ 0.00243 µM); against Staphylococcus aureus [5] it was 0.004 µg/mL (≈ 0.00486 µM). In the test with Escherichia coli [6], this molecule displayed an MIC of 50 µg/mL (≈ 60.8 µM).
For the molecule `CC(=O)N[C@@H]1[C@@H](O)[C@H](O)[C@@H](CO)O[C@H]1SC(=S)N1CCCC1`, the MIC is 6.25 µg/mL (≈ 17.8 µM) in test [1]; 12.5 µg/mL (≈ 35.7 µM) in test [2]; 100 µg/mL (≈ 285 µM) in [3]; 50 µg/mL (≈ 143 µM) in the test with Mycobacterium avium; over 100 µg/mL in the test on Staphylococcus aureus [4]; over 100 µg/mL against Staphylococcus aureus [5]. In addition, the MIC against Escherichia coli [6] is over 100 µg/mL; against Staphylococcus aureus [7] it was over 128 µg/mL; with Staphylococcus aureus [8] it was over 128 µg/mL; with Staphylococcus aureus [9], over 128 µg/mL; in the test with Enterococcus faecalis [10], over 128 µg/mL; in the test with Enterococcus faecalis [11], over 128 µg/mL. For the same molecule, the MIC with Escherichia coli [12] is over 128 µg/mL; against Klebsiella pneumoniae, over 128 µg/mL; in the test on Pseudomonas aeruginosa it was over 128 µg/mL; in [13] it was 6.25 µg/mL (≈ 17.8 µM); in test [14], 6.25 µg/mL (≈ 17.8 µM); in test [15], 6.25 µg/mL (≈ 17.8 µM). Besides, the MIC came out at 6.25 µg/mL (≈ 17.8 µM) in [16]; 6.25 µg/mL (≈ 17.8 µM) in test [17]; 6.25 µg/mL (≈ 17.8 µM) in test [18]; 12.5 µg/mL (≈ 35.7 µM) in test [19]; 12.5 µg/mL (≈ 35.7 µM) in test [20]; 6.25 µg/mL (≈ 17.8 µM) in test [21]. In addition, the MIC in [22] is 6.25 µg/mL (≈ 17.8 µM); in test [23], 6.25 µg/mL (≈ 17.8 µM); in [24] it was 6.25 µg/mL (≈ 17.8 µM); in test [25], 12.5 µg/mL (≈ 35.7 µM); in [26] it was 6.25 µg/mL (≈ 17.8 µM); in [27] it was 6.25 µg/mL (≈ 17.8 µM). Besides, the MIC was 6.25 µg/mL (≈ 17.8 µM) in test [28]; 6.25 µg/mL (≈ 17.8 µM) in [29]; 6.25 µg/mL (≈ 17.8 µM) in [30]; 6.25 µg/mL (≈ 17.8 µM) in [31]; 12.5 µg/mL (≈ 35.7 µM) in test [32].
On to `CC(=O)N[C@@H]1[C@@H](O)[C@H](O)[C@@H](CO)O[C@H]1O` [N-ACETYLGLUCOSAMINE], for which the MIC (in test [1]; in test [2]; in [3]; against Mycobacterium avium; in the test with Staphylococcus aureus [4]; against Staphylococcus aureus [5]) was over 100 µg/mL throughout. The MIC in the test with Escherichia coli [6] was over 100 µg/mL.
Turning to `S=C([S-])N(c1c[nH]cn1)c1c[nH]cn1.[Na+]`, the figures for the MIC in test [1], in test [2] and in test [33] were 6.25 µg/mL, 12.5 µg/mL and over 100 µg/mL, respectively.
In turn, `CCCCCCCCCCCCCCCCCC(=O)N[C@@H]1[C@@H](O)[C@H](O)[C@@H](CO)O[C@H]1SC(=S)N(C)C` yielded an MIC in test [1] of 100 µg/mL (≈ 182 µM).
Consider `CC(=O)N[C@@H]1[C@@H](O)[C@H](O)[C@@H](CO)O[C@H]1SC(=S)N(C)C`, for which the MIC was 25 µg/mL (≈ 77.1 µM) in test [1]; 31.3 µg/mL (≈ 96.5 µM) in test [2]; over 100 µg/mL in [3]; over 100 µg/mL in the test on Mycobacterium avium; over 100 µg/mL against Staphylococcus aureus [4]; over 100 µg/mL in the test on Staphylococcus aureus [5]. In the test on Escherichia coli [6], the MIC is over 100 µg/mL.
With `CC1(C)S[C@@H]2[C@H](NC(=O)Cc3ccccc3)C(=O)N2[C@H]1C(=O)O` [PENICILLIN G], the MIC in test [1] is 500 µg/mL (≈ 1500 µM); in [2], 500 µg/mL (≈ 1500 µM); against Staphylococcus aureus [4], 31.3 µg/mL (≈ 93.6 µM); in the test on Staphylococcus aureus [5], over 500 µg/mL; with Escherichia coli [6], 25 µg/mL (≈ 74.8 µM).
In the case of `CC1(C)S[C@@H]2[C@H](NC(=O)[C@H](N)c3ccccc3)C(=O)N2[C@H]1C(=O)O` [AMPICILLIN], the MIC in test [1] was 12.5 µg/mL (≈ 35.8 µM); in test [2] it was 12.5 µg/mL (≈ 35.8 µM); against Staphylococcus aureus [4] it was 50 µg/mL (≈ 143 µM); in the test with Staphylococcus aureus [5], over 100 µg/mL; in the test with Escherichia coli [6] it was over 100 µg/mL.
